pEC50, pKi: −log10 of the molar value. Active and inactive are the calls of the source. The calls are words filed in the database; no cut-off is given here.
Experiments:
[1] = biological target: Cannabinoid receptor 2 (Mus musculus, UniProt P47936); test: Displacement of [3H]CP-55,940 from mouse CB2 receptor expressed in HEK293 cells by scintillation counting method; type: cell-based
Summary of the method: (§1)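 Competition binding against [3H]CP-55,940. Membranes from rat brain (CB1) or from HEK293 cells expressing mouse or human CB2. IC50 from nonlinear regression, converted to Ki. Each experiment run in triplicate; Ki is the mean of three independent experiments.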

[2] = biological target: Cannabinoid receptor 2 (Homo sapiens, UniProt P34972); test: Displacement of [3H]CP-55,940 from human CB2 receptor expressed in HEK293 cells by scintillation counting method; type: cell-based; summary of the method: as §1
[3] = Metabolic stability in mouse plasma assessed as esterase-mediated compound hydrolysis by measuring compound half life by HPLC analysis; type: ADME
Summary of the method: (§2)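 Compounds at 200 μM in mouse plasma, 37 °C, shaken at 100 rpm. Samples taken over time, diluted 1:4 in acetonitrile and centrifuged. Supernatant analysed by C18 reverse-phase HPLC with an acetonitrile/acidified water gradient and UV detection (204 and 230 nm). Half-life from exponential decay fit.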

[4] = biological target: T1, Cannabinoid receptor 1 (Rattus norvegicus, UniProt P20272); test: Agonist activity at CB1 receptor in rat brain membranes assessed as reduction in forskolin-stimulated cAMP level measured from 3 data points after 30 mins; type: functional, cell membranes, Membrane
[5] = biological target: T1, Cannabinoid receptor 1; test: Displacement of [3H]CP-55,940 from CB1 receptor in rat brain membranes by scintillation counting method; type: cell membranes, Membrane; summary of the method: as §1
[6] = biological target: T1, Cannabinoid receptor 1; test: Agonist activity at CB1 receptor in rat brain membranes assessed as reduction in forskolin-stimulated cAMP level measured from 8 data points after 30 mins; type: functional, cell membranes, Membrane
[7] = biological target: Cannabinoid receptor 1 (Rattus norvegicus) (UniProt P20272); test: Agonist activity at CB1 receptor in rat brain membranes assessed as reduction in forskolin-stimulated cAMP level after 30 mins relative to CP-55,940; type: functional, cell membranes; details: Membrane
[8] = system: Rattus norvegicus; test: Hypothermic activity in sc dosed Sprague-Dawley rat measured over 6 hrs post dose; type: functional
[9] = system: Rattus norvegicus; test: Hypothermic activity in sc dosed Sprague-Dawley rat assessed as reduction in body temperature at 0.1 mg/kg, sc measured over 6 hrs post dose relative to baseline; type: functional, organism-based
[10] = system: Rattus norvegicus; test: Hypothermic activity in sc dosed Sprague-Dawley rat assessed as reduction in body temperature at 0.03 mg/kg, sc measured after 3 hrs post dose relative to baseline; type: functional, organism-based
[11] = system: Rattus norvegicus; test: Hypothermic activity in sc dosed Sprague-Dawley rat assessed as reduction in body temperature at 0.03 mg/kg, sc measured after 6 hrs post dose relative to baseline; type: functional, organism-based
[12] = Metabolic stability in mouse plasma assessed as esterase-mediated compound hydrolysis measured within 5 hrs by HPLC analysis; type: ADME; summary of the method: as §2
[13] = system: Rattus norvegicus; test: Hypothermic activity in sc dosed Sprague-Dawley rat assessed as reduction in body temperature at 0.3 mg/kg, sc measured after 12 hrs post dose relative to baseline; type: functional, organism-based

Sequence of Cannabinoid receptor 2 (Homo sapiens, UniProt P34972) (P34972 whole entry): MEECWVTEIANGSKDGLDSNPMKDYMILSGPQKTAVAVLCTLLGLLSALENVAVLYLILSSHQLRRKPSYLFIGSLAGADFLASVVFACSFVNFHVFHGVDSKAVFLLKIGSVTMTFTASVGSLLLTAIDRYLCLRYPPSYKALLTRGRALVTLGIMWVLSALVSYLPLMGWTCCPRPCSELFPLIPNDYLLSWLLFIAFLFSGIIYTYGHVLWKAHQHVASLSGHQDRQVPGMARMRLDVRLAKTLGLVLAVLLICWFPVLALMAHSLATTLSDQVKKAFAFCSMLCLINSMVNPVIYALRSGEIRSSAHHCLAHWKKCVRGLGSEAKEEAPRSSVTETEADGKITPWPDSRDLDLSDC
T1 sequence (P20272 whole entry): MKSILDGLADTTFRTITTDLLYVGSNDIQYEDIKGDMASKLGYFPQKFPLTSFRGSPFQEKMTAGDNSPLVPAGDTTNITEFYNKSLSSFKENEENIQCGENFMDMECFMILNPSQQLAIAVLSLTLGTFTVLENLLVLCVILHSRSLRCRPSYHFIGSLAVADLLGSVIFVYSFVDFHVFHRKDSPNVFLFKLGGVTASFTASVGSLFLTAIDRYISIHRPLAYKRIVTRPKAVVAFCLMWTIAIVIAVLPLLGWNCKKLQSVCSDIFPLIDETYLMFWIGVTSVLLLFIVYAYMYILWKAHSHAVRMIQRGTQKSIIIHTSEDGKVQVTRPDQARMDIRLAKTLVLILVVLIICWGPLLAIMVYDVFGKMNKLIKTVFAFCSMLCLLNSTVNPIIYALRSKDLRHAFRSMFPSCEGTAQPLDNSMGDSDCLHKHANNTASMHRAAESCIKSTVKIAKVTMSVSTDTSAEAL
Sequence of Cannabinoid receptor 2 (Mus musculus, UniProt P47936) (P47936 whole entry): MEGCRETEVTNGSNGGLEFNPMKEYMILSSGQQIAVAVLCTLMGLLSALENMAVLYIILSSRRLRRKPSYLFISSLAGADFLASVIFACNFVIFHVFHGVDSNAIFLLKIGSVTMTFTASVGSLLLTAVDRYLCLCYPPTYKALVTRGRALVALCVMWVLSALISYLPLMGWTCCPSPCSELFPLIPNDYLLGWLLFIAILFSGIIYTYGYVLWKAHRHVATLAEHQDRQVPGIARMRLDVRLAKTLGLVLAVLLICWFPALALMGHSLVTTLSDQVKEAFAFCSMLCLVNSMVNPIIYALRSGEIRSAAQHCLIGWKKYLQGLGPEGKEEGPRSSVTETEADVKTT
Sequence of Cannabinoid receptor 1 (Rattus norvegicus) (P20272 whole entry): as the sequence (P20272 whole entry) above

SMILES: CC1=CC[C@@H]2[C@@H](C1)c1c(O)cc(C(C)(C)C(=O)OCCCCn3ccnc3)cc1OC2(C)C
- pKi [1]: 8.09
- pKi [2]: 8.11
- t1/2 [3]: 392 min

SMILES: CC1=CC[C@@H]2[C@@H](C1)c1c(O)cc(C(C)(C)CO)cc1OC2(C)C
- pKi [1]: < 5.00
- pKi [2]: < 5.00

SMILES: CCOC(=O)C(C)(C)c1cc(O)c2c(c1)OC(C)(C)[C@@H]1CC=C(C)C[C@@H]21
- pEC50 [4]: 8.00 to 9.00

SMILES: CC1=CC[C@@H]2[C@@H](C1)c1c(O)cc(C(C)(C)C(=O)OCCCCCBr)cc1OC2(C)C
- pKi [5]: 8.92
- pKi [1]: 8.96
- pKi [2]: 9.22

SMILES: CC1=CC[C@@H]2[C@@H](C1)c1c(O)cc(C(C)(C)C(=O)OCCBr)cc1OC2(C)C
- pKi [5]: 8.11
- pKi [2]: 8.54

SMILES: CCCCOC(=O)C1(c2cc(O)c3c(c2)OC(C)(C)[C@@H]2CC=C(C)C[C@@H]32)CCC1
- t1/2 [3]: 36.3 min
- pEC50 [4]: > 9.00

SMILES: CC1=CC[C@@H]2[C@@H](C1)c1c(O)cc(C3(C(=O)OCCCCBr)CCC3)cc1OC2(C)C
- t1/2 [3]: 47.9 min

SMILES: CCCCC(=O)OCC(C)(C)c1cc(O)c2c(c1)OC(C)(C)[C@@H]1CC=C(C)C[C@@H]21
- pKi [5]: 9.30
- pKi [1]: 8.92
- pKi [2]: 9.00
- t1/2 [3]: 9.5 min

SMILES: COC(=O)C(C)(C)c1cc(O)c2c(c1)OC(C)(C)[C@@H]1CC=C(C)C[C@@H]21
- pKi [1]: 7.43
- pKi [2]: 7.46

SMILES: CCCSC(=O)C(C)(C)c1cc(O)c2c(c1)OC(C)(C)[C@@H]1CC=C(C)C[C@@H]21
- pKi [5]: 9.30
- pKi [1]: 9.10
- pKi [2]: 9.15
- t1/2 [3]: 312 min

SMILES: CCCCOC(=O)Cc1cc(O)c2c(c1)OC(C)(C)[C@@H]1CC=C(C)C[C@@H]21
- t1/2 [3]: 0.7 min

SMILES: CC1=CC[C@@H]2[C@@H](C1)c1c(O)cc(C(C)(C)C(=O)OCCCC#N)cc1OC2(C)C
- pKi [1]: 9.10
- t1/2 [3]: 46.5 min
- pEC50 [4]: > 9.00
- pEC50 [6]: 9.05
- Emax [7]: 89%
- Activity [8]: Dose-dependent effect
- ED50 [8]: 0.034 mg/kg
- deltaT [9]: < 4.5 °C
- deltaT [10]: 2 °C
- Activity [11]: inactive

SMILES: CCCCCNC(=O)C(C)(C)c1cc(O)c2c(c1)OC(C)(C)[C@@H]1CC=C(C)C[C@@H]21
- pEC50 [4]: 8.00 to 9.00
- Stability [12]: Stable

SMILES: CC1=CC[C@@H]2[C@@H](C1)c1c(O)cc(C(C)(C)C(=O)OCCCCBr)cc1OC2(C)C
- pKi [5]: 8.92
- pKi [1]: 9.05
- pKi [2]: 9.10
- t1/2 [3]: 12.9 min

SMILES: CC1=CC[C@@H]2[C@@H](C1)c1c(O)cc(CC(=O)OCCCCC#N)cc1OC2(C)C
- t1/2 [3]: 3.2 min
- pEC50 [4]: 7.00 to 8.00

SMILES: CC1=CC[C@@H]2[C@@H](C1)c1c(O)cc(C(C)(C)C(=O)OCCCBr)cc1OC2(C)C
- pKi [2]: 9.15

SMILES: CC1=CC[C@@H]2[C@@H](C1)c1c(O)cc(C3(C(=O)OCCCCC#N)CCC3)cc1OC2(C)C
- t1/2 [3]: 115 min
- pEC50 [4]: 8.00 to 9.00

SMILES: CC1=CC[C@@H]2[C@@H](C1)c1c(O)cc(CC(=O)OCCCCBr)cc1OC2(C)C
- t1/2 [3]: 1.7 min

SMILES: CC1=CC[C@@H]2[C@@H](C1)c1c(O)cc(C(C)(C)C(=O)OCCCCC#N)cc1OC2(C)C
- pKi [1]: 10.00
- pKi [2]: 9.05
- t1/2 [3]: 40.4 min
- pEC50 [4]: 8.00 to 9.00

SMILES: CCCCOC(=O)C(C)(C)c1cc(O)c2c(c1)OC(C)(C)[C@@H]1CC=C(C)C[C@@H]21
- t1/2 [3]: 12.4 min
- pEC50 [4]: > 9.00
- ED50 [8]: 0.37 mg/kg
- Activity [13]: Active

SMILES: CC1=CC[C@@H]2[C@@H](C1)c1c(O)cc(C(C)(C)C(=O)OCCCn3ccnc3)cc1OC2(C)C
- pKi [1]: 8.68
- pKi [2]: 8.89
- t1/2 [3]: 271 min
- pEC50 [4]: 8.00 to 9.00

— ChEMBL document CHEMBL4000142, “Probing the carboxyester side chain in controlled deactivation (-)-δ(8)-tetrahydrocannabinols” (J Med Chem, 2015)
